ED50 and Motor activity data for 26 molecules are collected here from ChEMBL document CHEMBL1121765, “3-Phenylpiperidines. Central dopamine-autoreceptor stimulating activity” (1981).

As a reminder, the ED50 is the dose that gives a 50% effect, or the effect in half of the subjects.

Calls of active or inactive are those of the source. No cut-off for these calls is given here.

The target of experiment [1] is T1, Dopamine receptor (Rattus norvegicus) (UniProt P25115+P19020+P30729+P18901+P61169). Put plainly: Dopamine receptor activation in limbic system of reserpinized rat; Inactive at >45 uM/Kg. It is filed as tissue-based.
In experiment [2] the target is T1, Dopamine receptor (Rattus norvegicus). Put plainly: Dopamine receptor activation in striatum of reserpinized rat; Inactive at >45 uM/Kg. The experiment is classed as tissue-based.
Experiment [3] has the same target. Put plainly: Evaluation of Dopamine receptor activation in striatum of reserpinized rat. The experiment is classed as functional, tissue-based.
The target is the same in experiment [4]. Put plainly: Evaluation for Dopamine receptor activation in limbic system of reserpinized rat. The experiment is classed as tissue-based.
In experiment [5] the test system is Rattus norvegicus. The experiment in a line: Motor activity in reserpinized rats when 100 umol/kg was administered subcutaneously. The experiment is classed as functional. The method in brief:
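Rats pretreated ip with reserpine (10 mg/kg) 6 h before testing; compound given sc in neck region, rats placed singly in photocell motility meters immediately after and motor activity recorded for 60 min, testing between 1 and 6 p.m.; saline controls; gross behaviour observed.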

In experiment [6] the test system is Rattus norvegicus. Put plainly: Motor activity in reserpinized rats when 2 umol/kg was administered subcutaneously.

Take `CCCN1CCCC(c2ccc(O)cc2)C1` (centres undefined): the ED50 result in experiment [1] and in experiment [2] was “inactive” throughout.

In experiment [3], `CC(C)(C)CN1CCCC(c2cccc(O)c2)C1` (centres undefined) registered a 50% effective dose (ED50) of more than 2.8 µmol/kg.

Take `CCCN1CCC(c2cccc(O)c2)C1` (centres undefined): the ED50 in experiment [4] and in experiment [3] was 45 µmol/kg in each case.

Turning to `CCCNCCc1cccc(O)c1`, the values for the ED50 in experiment [4] and in experiment [3] were 0.9 µmol/kg and 0.8 µmol/kg, respectively.

As to `Br.CCCN1CCCC(c2cccc(O)c2)C1` (centres undefined), in the experiment with Rattus norvegicus [5], the Motor activity turned out to be 55.

Regarding `CCCN1CCCC(c2cccc(CO)c2)C1` (centres undefined), the ED50 entry in experiment [1] and in experiment [2] was “inactive” throughout.

As for `CCCN1CCCC(c2cccc(C#N)c2)C1` (centres undefined), the ED50 result in experiment [1] and in experiment [2] was “inactive” throughout.

Molecule `CCCCCN1CCCC(c2cccc(O)c2)C1` (centres undefined) came in with an ED50 in experiment [3] of 0.9 µmol/kg.

Molecule `Br.CCCN1CCCC(c2ccc(O)c(O)c2)C1` (centres undefined) showed a Motor activity in the experiment on Rattus norvegicus [5] of 522.

On to `Oc1cccc(C2=CN3CCC2CC3)c1`, for which the ED50 result in experiment [1] and in experiment [2] was “inactive” throughout.

Regarding `CC(C)N1CCC(c2cccc(O)c2)C1` (centres undefined), the ED50 entry in experiment [1] and in experiment [2] was “inactive” each time.

On to `CCCN1CCCC(c2ccccc2)C1` (centres undefined), for which the ED50 entry in experiment [1] and in experiment [2] was “inactive” each time.

With `CCCN1CCCC(c2cccc(C(=O)OC)c2)C1` (centres undefined), the ED50 entry in experiment [1] and in experiment [2] was “inactive” throughout.

On to `CN1CCCC(c2cccc(O)c2)C1` (centres undefined), for which the 50% effect level in experiment [3] (ED50) was put at a dose of 2.5 µmol/kg.

With `CCCN1CCCC(c2cccc(C)c2)C1` (centres undefined), the ED50 entry in experiment [1] and in experiment [2] was “inactive” each time.

Take `Oc1cccc(C2CCNC2)c1` (centres undefined): the ED50 result in experiment [1] and in experiment [2] was “inactive” in each case.

As to `CCCN1CCCC(c2cccc(C(N)=O)c2)C1` (centres undefined), the ED50 entry in experiment [1] and in experiment [2] was “inactive” each time.

Regarding `Oc1cccc(C2CN3CCC2CC3)c1` (centres undefined), the ED50 result in experiment [1] and in experiment [2] was “inactive” throughout.

In the case of `CCCN1CCCC(c2ccccc2O)C1` (centres undefined), the ED50 result in experiment [1] and in experiment [2] was “inactive” throughout.

Molecule `CN1CCc2cccc3c2[C@H]1Cc1ccc(O)c(O)c1-3` [APOMORPHINE] gave a Motor activity in the experiment with Rattus norvegicus [6] of 624.

With `CCCN1CCCC(c2cccc(OC)c2)C1` (centres undefined), the ED50 result in experiment [1] and in experiment [2] was “inactive” each time.

As to `Oc1cccc(C2CCCN(C3CCCCC3)C2)c1` (centres undefined), in experiment [3], the ED50 worked out at 45 µmol/kg.

In the case of `CCCN1CCCC(c2cccc(N)c2)C1` (centres undefined), the ED50 entry in experiment [1] and in experiment [2] was “inactive” each time.

For the molecule `Oc1cccc(C2CCCN(Cc3ccccc3)C2)c1` (centres undefined), it took a dose of 24 µmol/kg to reach the 50% effect level in experiment [3] (ED50).

Turning to `Oc1cccc(-c2cccnc2)c1`, the ED50 entry in experiment [1] and in experiment [2] was “inactive” throughout.

Consider `CCCN1CCCCC(c2cccc(O)c2)C1` (centres undefined), for which the ED50 entry in experiment [1] and in experiment [2] was “inactive” throughout.
